Assay outcomes as filed in PubChem BioAssay.
Apaf1 inhib = inhibitors of human Apaf-1 apoptosome, primary screen, biochemical, DEVD-Rh110 fluorescence, uHTS; reconstituted apoptosome caspase-3 activity; inhibition, % at 20 µM; hit rate 0.71% among 330,000; AID 489030, 2010; active means inhibition of at least 40% at 20 µM;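 further: plate controls were DMSO wells for no effect and DEVD-CHO caspase inhibitor wells for full effect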
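System: Apoptosome proteins | Medium: Hepes pH 7.5 with detergent and BSA | Also added: Cytochrome c trigger plus (Z-DEVD)2-Rh110 caspase-3 substrate | Incubation: 30 min compound preincubation, 50 min activation, room temperature | Detection: Rhodamine 110 fluorescence at Ex 480/Em 540 nm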
SENP8 block-1 = human SENP8 protease inhibitors, primary screen, biochemical, fluorescence, Nedd8 protein substrate, uHTS; hit rate 0.64% among 360,000; AID 602440, 2012; recombinant SENP8; Sentrin-specific protease 8 (Homo sapiens), Q96LD8; inhibition, % at 20 µM; in the data active means inhibition mostly above about 40%, no sharp cut-off; inactive means mostly below about 27%
Target sequence (Q96LD8 whole entry, looked up): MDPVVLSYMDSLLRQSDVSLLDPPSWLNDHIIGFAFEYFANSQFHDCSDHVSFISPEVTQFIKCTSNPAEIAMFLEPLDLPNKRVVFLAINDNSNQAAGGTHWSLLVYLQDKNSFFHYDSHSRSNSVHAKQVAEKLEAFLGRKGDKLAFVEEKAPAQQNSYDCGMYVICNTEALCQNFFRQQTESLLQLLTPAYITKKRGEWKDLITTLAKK
SENP6 inh = SENP6 protease inhibitors, primary screen, biochemical, luminescence, uHTS | Sentrin-specific protease 6 (Homo sapiens), Q9GZR1 | Recombinant SENP6 catalytic domain, aminoluciferin luminescence | inhibition, % at 10 µM | hit rate 1.8% among 330,000;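 active means inhibition above about 50% at the single tested dose, limit read from the data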;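 further: plate controls were DMSO wells with enzyme for no effect and DMSO wells lacking enzyme for full effect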
Target sequence (Q9GZR1 628-1112 limits assumed): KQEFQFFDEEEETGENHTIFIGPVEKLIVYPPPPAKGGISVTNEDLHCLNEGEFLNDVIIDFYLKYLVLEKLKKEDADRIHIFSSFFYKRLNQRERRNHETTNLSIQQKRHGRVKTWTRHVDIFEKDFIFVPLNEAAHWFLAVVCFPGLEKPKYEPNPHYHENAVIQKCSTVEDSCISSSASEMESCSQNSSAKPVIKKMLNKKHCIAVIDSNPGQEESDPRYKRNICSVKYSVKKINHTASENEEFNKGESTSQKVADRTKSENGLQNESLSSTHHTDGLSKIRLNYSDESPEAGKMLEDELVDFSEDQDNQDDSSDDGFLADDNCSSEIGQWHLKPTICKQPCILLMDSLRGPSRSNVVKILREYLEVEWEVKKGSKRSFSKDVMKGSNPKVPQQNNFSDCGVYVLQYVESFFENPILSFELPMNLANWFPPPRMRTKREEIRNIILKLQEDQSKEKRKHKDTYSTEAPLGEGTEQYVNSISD
SENP7 inh = SENP7 protease inhibitors, primary screen, biochemical, luminescence, uHTS | Sentrin-specific protease 7 (Homo sapiens), Q9BQF6 | recombinant SENP7, Z-RLRGG-aminoluciferin luminescence, 40 min | inhibition, % at 5 µM | hit rate 1.5% among 330,000;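 active means inhibition above about 50% at the single test dose, limit read from the data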;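 further: plate controls were DMSO with enzyme for no effect and no enzyme buffer wells for full effect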
SENP8 block-2 = SENP8 protease inhibitors, primary screen, biochemical, luminescence; purified SENP8, Z-RLRGG-aminoluciferin cleavage; Sentrin-specific protease 8 (Homo sapiens), Q96LD8; hit rate 1.2% among 330,000; inhibition, % at 10 µM; in the data active means inhibition above about 50%
SENP1 FRET inh = human SENP1 catalytic domain inhibitors, primary screen, biochemical, FRET, uHTS. recombinant SENP1 catalytic domain, CyPet-SUMO1-YPet FRET cleavage. Sentrin-specific protease 1 (Homo sapiens), Q9P0U3. hit rate 0.21% among 360,000. inhibition, % at 10 µM. AID 624204, 2012;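 active means inhibition at least 30% at 10 µM, raw YFP signal under a set limit, fluorescence ratio 0.5 to 1.5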;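 further: 0% = enzyme with DMSO and 100% = no enzyme wells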
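system = hSENP1 catalytic domain, recombinant | reagent = SFCypet-SUMO1-SFYpet substrate at 25 nM | doses = one dose per compound, 10 µM, 0.5% DMSO | incubation = enzyme reaction for 50 min at room temperature, dark | measured by = FRET, CFP and YFP emission | controls = no-enzyme low, enzyme-DMSO high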
SENP8 confirm = SENP8 protease inhibitors, retest, confirmation, biochemical, luminescence, single concentration | shares compounds with SENP7 inh | Recombinant SENP8, Z-RLRGG-aminoluciferin luminescence, 60 min | inhibition, % at 12.5 µM | hit rate 40% among 6,200;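 active means mean inhibition across replicates above about 50%, limit read from the data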
SENP6 confirm = SENP6 protease inhibitors, confirmation, biochemical, luminescence, single concentration. hit rate 58% among 6,200. shares compounds with SENP7 inh. recombinant SENP6, Z-RLRGG-aminoluciferin luminescence. inhibition, % at 12.5 µM
SENP7 confirm = SENP7 protease inhibitors, retest, confirmation, biochemical, luminescence, single concentration; shares compounds with SENP7 inh; recombinant SENP7, Z-RLRGG-aminoluciferin luminescence, 40 min; inhibition, % at 12.5 µM; hit rate 69% among 6,200
Casp3 SENP sel = caspase-3 protease inhibitors, confirmation, selectivity assay for SENP inhibitor project, biochemical, single concentration | shares compounds with SENP7 inh | purified caspase-3, Z-DEVD-aminoluciferin luminescence, 60 min | hit rate 60% among 6,200 | inhibition, % at 12.5 µM;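 active means mean inhibition above about 50%, limit read from the data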;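 further: plate controls were enzyme with DMSO for no effect and wells without caspase-3 for full effect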
SENP luc ctr = counter-screen for SENP inhibitors: luminescence interference; shares compounds with SENP7 inh; Pre-incubated SENP8/Z-RLRGG-aminoluciferin, luciferase luminescence interference; inhibition, % at 12.5 µM; hit rate 39% among 6,200;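 active means mean inhibition above about 50% when retested at one dose, limit read from the data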;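 further: plate controls were DMSO wells with completed reaction for no effect and substrate without enzyme for full effect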
Apaf-1 inh conf2 = Apaf-1 inhibitors, single-dose retest, confirmation, biochemical, fluorescence, DEVD-Rh110, 20 µM; shares compounds with Apaf1 inhib; reconstituted apoptosome, caspase-3 DEVD-Rh110 fluorescence; inhibition, % at 20 µM; hit rate 25% among 1,800;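 active means mean inhibition of at least 40% at 20 µM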;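 further: plate controls were DMSO wells for no effect and DEVD-CHO caspase inhibitor control wells for full effect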
Rh110 quench = Rh110 fluorescence interference by putative Apaf-1 inhibitors, confirmation, artefact control for Apaf-1 inhibitor project, biochemical, 20 µM; activation (fluorescence interference), % at 20 µM; AID 504615, 2011; 1,800 tested, under 10 active; quenched caspase reaction; shares compounds with Apaf1 inhib;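 active means signal rise of 40% or more at 20 µM, treated as a fluorescence artifact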
Fluor interf inh = fluorescence interference of Apaf-1 inhibitor hits, dose response, artefact control for Apaf-1 inhibitor project. shares compounds with Apaf1 inhib. fluorescence interference counterscreen, Apaf-1 assay format. IC50, µM. 460 tested, under 10 active. AID 588538, 2011; call rule not given here
SENP1 inh conf = human SENP1 catalytic domain inhibitors, confirmation, biochemical, FRET endpoint, single concentration | shares compounds with SENP1 FRET inh | recombinant SENP1, CyPet-SUMO1-YPet FRET cleavage | inhibition, % at 10 µM | hit rate 34% among 520 | AID 651678, 2012; in the data active means inhibition mostly above about 35%, no sharp cut-off; inactive means mostly below about 32%;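 further: 0% = enzyme with DMSO and 100% = no enzyme control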
SENP1 kin conf = human SENP1 catalytic domain inhibitors, confirmation, biochemical, kinetic FRET, single concentration; shares compounds with SENP1 FRET inh; recombinant SENP1, CyPet-SUMO1-YPet FRET kinetic cleavage; inhibition, % at 10 µM; hit rate 26% among 520; in the data active means inhibition mostly above about 32%, no sharp cut-off; inactive means mostly below about 29%;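 further: 0% = DMSO with enzyme and 100% = no enzyme substrate only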
Active calls of the source: *; i = inactive; nt = no result given. Sampled rows, rich in hits. Any-hit rate of the full collection: about 2.9%.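 How the source made its calls, unless noted: active means mean inhibition above about 50% in the one-dose retest (limit read from the data); inactive means the rest.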

SMILES | Apaf1 inhib | SENP8 block-1 | SENP6 inh | SENP7 inh | SENP8 block-2 | SENP1 FRET inh | Apaf-1 inh conf2 | Rh110 quench | others
Oc1c(Br)cc(Br)cc1CNc1cccc2cccnc12 | 92* | -70 | 85* | 88* | 91* | -23 | 59* | 10 | SENP8 confirm=4;SENP6 confirm=21;SENP7 confirm=22;Casp3 SENP sel=4;SENP luc ctr=-3;Fluor interf inh=>100
C#CCOCCOCCOCCNc1nc(N2CCN(C(=O)[C@H](CCCCN)n3cc(C(N)[C@H](C)CC)nn3)CC2)nc(N2CCN(C(=O)[C@H](CCC(=O)O)n3cc(C(N)[C@H](C)CC)nn3)CC2)n1 (stereo partly specified) | 8 | 17 | 1 | 1 | -5 | -10 | nt | nt
CN1CCN(CCC(=O)N2c3ccccc3Sc3ccc(C(F)(F)F)cc32)CC1 | 4 | 15 | -15 | -12 | -5 | 4 | nt | nt
CCOc1cc(/C=N/NC(=O)COc2cccc(C)c2)ccc1OC(=O)c1cccs1 | 17 | -121 | -8 | 6 | 2 | -2 | nt | nt
O=C1N/C(=C\c2ccc(O)cc2)C(=O)c2ccccc21 | 97* | 25 | 96* | 85* | 94* | 15 | 74* | 0 | SENP8 confirm=93*;SENP6 confirm=97*;SENP7 confirm=97*;Casp3 SENP sel=84*;SENP luc ctr=40;Fluor interf inh=>100
Cc1cc(Nc2ccc(F)cc2)c2ccccc2n1 | nt | -64 | nt | nt | nt | -4 | nt | nt
COC(=O)CCC(=O)OC1(C)C(=O)C=C2C=C(C3CC3)N(c3ccccc3)C=C2C1=O (stereo unspecified) | 9 | -107 | 15 | 4 | 2 | -69 | nt | nt
CCN(CC(=O)Nc1ccc(NC(C)=O)cc1)C(=O)/C=C/c1ccc(C)o1 | -1 | -13 | -2 | 4 | 1 | -3 | nt | nt
Cc1cc(/C=C2\SC(=O)N(C)C2=O)c(C)n1-c1ccc(O)cc1 | 71* | -93 | 61* | -1 | 16 | -28 | 18 | 9 | SENP8 confirm=74*;SENP6 confirm=72*;SENP7 confirm=84*;Casp3 SENP sel=30;SENP luc ctr=69*
Cn1nc(C(=O)Nc2cccc(Cl)c2)cc1C(=O)Nc1cccc(Cl)c1 | 0 | 4 | -8 | -1 | -9 | -1 | nt | nt
Cc1[nH]n(-c2ccccc2)c(=O)c1/C=N\NC(=O)C1COc2ccccc2O1 (stereo unspecified) | 54* | 8 | 12 | 4 | 4 | 1 | 65* | -6 | Fluor interf inh=>100
COc1ccc(O)c(-c2cc(-c3ccccc3Cl)[nH]n2)c1 | 7 | -3 | 49 | 38 | 46 | -3 | nt | nt
O=C(NN=c1c(=O)c2ccccc2c1=O)c1ccccc1 | 96* | 69* | 76* | 84* | 71* | 3 | 98* | 1 | SENP8 confirm=-16;SENP6 confirm=71*;SENP7 confirm=19;Casp3 SENP sel=-3;SENP luc ctr=3;Fluor interf inh=>100
CC(C)C[C@H]1C(=O)N2CCC[C@H]2[C@]2(O)O[C@](NC(=O)C3C=C4c5cccc6[nH]c(Br)c(c56)C[C@H]4N(C)C3)(C(C)C)C(=O)N12 (stereo partly specified) | 21 | -94 | 4 | 2 | 3 | -4 | nt | nt
CC(=O)c1cccc(NC(=O)c2oc(C)nc2C)c1 | -13 | 18 | -13 | -3 | -4 | 0 | nt | nt
N#C/C(=C\c1cccn1S(=O)(=O)c1cccc(C#N)c1)S(=O)(=O)c1ccc(F)cc1 | nt | 5 | nt | nt | nt | -2 | nt | nt
CC1(C(=O)NS(=O)(=O)c2ccccc2Cl)CCN1C(=O)C/C=C/c1ccccc1 (stereo unspecified) | nt | 10 | nt | nt | nt | -2 | nt | nt
COc1cc2sc3ccc(-c4ccc(N(C)C)nc4)cc3c(=O)c2cc1OC | 44* | nt | 79* | 56* | 74* | nt | 37 | 5 | SENP8 confirm=12;SENP6 confirm=14;SENP7 confirm=-4;Casp3 SENP sel=14;SENP luc ctr=-1
CSCCC(NC(N)=O)C(=O)Nc1ccc(C)cc1 (stereo unspecified) | -7 | 1 | -11 | 9 | -2 | 2 | nt | nt
Oc1ccc(NCc2cccc(OCc3ccccc3)c2)cc1 | 91* | 43* | 69* | 0 | -7 | 5 | 29 | 4 | SENP8 confirm=-30;SENP6 confirm=-24;SENP7 confirm=-7;Casp3 SENP sel=-4;SENP luc ctr=6
O=C1/C(=C/c2ccc([N+](=O)[O-])cc2)Oc2cc(O)ccc21 | 6 | 25 | 70* | 63* | 57* | 62* | nt | nt | SENP8 confirm=11;SENP6 confirm=47;SENP7 confirm=51*;Casp3 SENP sel=26;SENP luc ctr=53*;SENP1 inh conf=45*;SENP1 kin conf=26
CCNC(=O)C1(C)CCN(C(=O)c2cccnc2SC)C1 (stereo unspecified) | nt | 15 | nt | nt | nt | 1 | nt | nt
CCN1CCN(C2=C(NS(=O)(=O)c3ccc(Br)cc3)C(=O)c3ccccc3C2=O)CC1 | 88* | 27 | 64* | 42 | 43 | -18 | 46* | 1 | SENP8 confirm=25;SENP6 confirm=45;SENP7 confirm=10;Casp3 SENP sel=12;SENP luc ctr=0;Fluor interf inh=>100
COc1ccc(C2=NN(c3ccccc3)C(=O)/C2=C\c2ccc(O)c(OC)c2)cc1 | 90* | 55* | 17 | 16 | 1 | 3 | 17 | 4
CC(C)(C)OC(=O)N(CCc1ccccc1)Cc1ccccc1OCc1ccc(NC(=O)C2CCCC2)cc1 | nt | 5 | nt | nt | nt | 0 | nt | nt
